In ChEMBL document CHEMBL2401625, “Synthesis and evaluation of pharmacological properties of some new xanthone derivatives with piperazine moiety” (Bioorg Med Chem Lett, 2013):
The source made the active and inactive calls. No cut-off for these calls is given here.

Assays:
[1] = Displacement of [3H]CGP-12177 from beta1-adrenergic receptor in rat cerebral cortex after 60 mins by scintillation counting; format: tissue-based
In short: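 Radioligand binding on rat brain tissue membranes, run in 96-well format. Ki was calculated by the Cheng–Prusoff equation.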

[2] = molecular target: T1, Adrenergic receptor alpha-1 (Rattus norvegicus, UniProt P15823+P23944+P43140); assay: Displacement of [3H]prazosin from alpha1-adrenergic receptor in rat cerebral cortex after 30 mins by scintillation counting; format: tissue-based
T1 sequence (P15823 whole entry): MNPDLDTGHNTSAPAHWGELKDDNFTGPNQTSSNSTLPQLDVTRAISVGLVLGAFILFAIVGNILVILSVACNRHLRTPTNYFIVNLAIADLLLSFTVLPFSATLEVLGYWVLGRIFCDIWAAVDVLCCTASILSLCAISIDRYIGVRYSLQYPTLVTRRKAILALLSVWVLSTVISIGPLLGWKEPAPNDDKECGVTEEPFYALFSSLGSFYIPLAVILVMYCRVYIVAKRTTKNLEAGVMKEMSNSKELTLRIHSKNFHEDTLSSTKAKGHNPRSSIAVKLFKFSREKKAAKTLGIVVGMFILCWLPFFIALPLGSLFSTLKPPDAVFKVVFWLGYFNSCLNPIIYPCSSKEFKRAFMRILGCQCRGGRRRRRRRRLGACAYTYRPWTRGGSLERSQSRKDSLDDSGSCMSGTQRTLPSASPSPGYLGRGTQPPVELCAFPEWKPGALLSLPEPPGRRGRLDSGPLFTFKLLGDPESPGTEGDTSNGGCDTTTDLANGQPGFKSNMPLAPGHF
T1 sequence (P23944 whole entry): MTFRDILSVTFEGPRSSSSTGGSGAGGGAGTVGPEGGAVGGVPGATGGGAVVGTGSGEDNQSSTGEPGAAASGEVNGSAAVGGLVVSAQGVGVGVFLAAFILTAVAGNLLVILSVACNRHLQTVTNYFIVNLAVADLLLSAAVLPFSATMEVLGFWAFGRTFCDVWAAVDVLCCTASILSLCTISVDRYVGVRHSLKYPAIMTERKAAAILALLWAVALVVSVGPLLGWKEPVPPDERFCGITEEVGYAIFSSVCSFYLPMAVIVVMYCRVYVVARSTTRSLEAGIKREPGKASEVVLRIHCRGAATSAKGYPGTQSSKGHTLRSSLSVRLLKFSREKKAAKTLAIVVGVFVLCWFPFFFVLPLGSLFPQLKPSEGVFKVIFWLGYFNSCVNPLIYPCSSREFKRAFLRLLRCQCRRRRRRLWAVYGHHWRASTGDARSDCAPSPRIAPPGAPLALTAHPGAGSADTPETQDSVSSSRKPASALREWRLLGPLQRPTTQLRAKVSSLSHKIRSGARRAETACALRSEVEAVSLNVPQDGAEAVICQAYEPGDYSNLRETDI
T1 sequence (P43140 whole entry): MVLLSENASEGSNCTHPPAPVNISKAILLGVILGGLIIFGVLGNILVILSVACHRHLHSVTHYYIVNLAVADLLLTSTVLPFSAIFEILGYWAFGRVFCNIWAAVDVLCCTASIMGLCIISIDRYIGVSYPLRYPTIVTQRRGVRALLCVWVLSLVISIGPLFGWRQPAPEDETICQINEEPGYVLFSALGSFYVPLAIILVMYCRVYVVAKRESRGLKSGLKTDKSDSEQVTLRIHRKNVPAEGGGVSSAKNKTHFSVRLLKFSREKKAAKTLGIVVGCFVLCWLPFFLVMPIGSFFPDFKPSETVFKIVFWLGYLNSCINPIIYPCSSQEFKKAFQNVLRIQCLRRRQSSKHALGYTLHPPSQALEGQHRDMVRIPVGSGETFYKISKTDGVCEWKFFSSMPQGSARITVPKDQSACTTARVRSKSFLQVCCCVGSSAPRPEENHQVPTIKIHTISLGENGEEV
In short: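 Radioligand binding on rat brain tissue membranes, run in 96-well format. [3H]prazosin was used for α1 (n = 2) and [3H]CGP-12177 for β1 (n = 2). Ki was calculated by the Cheng–Prusoff equation.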

[3] = molecular target: 5-hydroxytryptamine receptor 7 (Homo sapiens, UniProt P34969); assay: Displacement of [3H]5-CT from human 5HT7b receptor expressed in HEK293 cells after 1 hr; format: cell-based
5-hydroxytryptamine receptor 7, sequence (P34969 whole entry): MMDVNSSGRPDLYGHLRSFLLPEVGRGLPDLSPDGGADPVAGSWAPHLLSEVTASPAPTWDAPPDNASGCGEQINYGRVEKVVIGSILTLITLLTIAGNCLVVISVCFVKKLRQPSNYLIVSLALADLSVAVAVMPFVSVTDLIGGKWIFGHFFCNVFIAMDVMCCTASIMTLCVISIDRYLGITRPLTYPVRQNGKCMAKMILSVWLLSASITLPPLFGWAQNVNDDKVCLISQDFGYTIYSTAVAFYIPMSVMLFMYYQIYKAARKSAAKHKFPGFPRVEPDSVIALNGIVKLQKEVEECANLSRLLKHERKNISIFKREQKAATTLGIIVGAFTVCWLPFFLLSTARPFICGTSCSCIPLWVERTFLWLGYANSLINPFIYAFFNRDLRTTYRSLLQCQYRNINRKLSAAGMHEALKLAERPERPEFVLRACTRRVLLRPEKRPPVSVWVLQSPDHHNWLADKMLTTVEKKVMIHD

[4] = molecular target: 5-hydroxytryptamine receptor 6 (Homo sapiens, UniProt P50406); assay: Displacement of [3H]LSD from human 5HT6 receptor expressed in HEK293 cells after 1 hr; format: cell-based
5-hydroxytryptamine receptor 6, sequence (P50406 whole entry): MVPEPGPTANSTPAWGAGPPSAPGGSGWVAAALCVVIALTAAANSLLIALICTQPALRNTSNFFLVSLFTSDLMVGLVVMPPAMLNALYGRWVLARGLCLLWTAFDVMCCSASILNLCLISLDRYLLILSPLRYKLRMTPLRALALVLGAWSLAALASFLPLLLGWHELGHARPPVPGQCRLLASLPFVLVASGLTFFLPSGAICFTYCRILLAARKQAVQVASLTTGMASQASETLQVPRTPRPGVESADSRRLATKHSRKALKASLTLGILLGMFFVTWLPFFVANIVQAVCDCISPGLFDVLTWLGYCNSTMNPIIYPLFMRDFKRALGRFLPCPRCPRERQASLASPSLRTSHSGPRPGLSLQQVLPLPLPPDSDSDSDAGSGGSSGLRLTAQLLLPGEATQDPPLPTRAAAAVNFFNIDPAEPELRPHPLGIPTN

[5] = molecular target: T2, 5-hydroxytryptamine receptor 1A (Homo sapiens, UniProt P08908); assay: Displacement of [3H]8-OH-DPAT from human 5HT1A receptor expressed in HEK293 cells after 1 hr; format: cell-based
T2 sequence (P08908 whole entry): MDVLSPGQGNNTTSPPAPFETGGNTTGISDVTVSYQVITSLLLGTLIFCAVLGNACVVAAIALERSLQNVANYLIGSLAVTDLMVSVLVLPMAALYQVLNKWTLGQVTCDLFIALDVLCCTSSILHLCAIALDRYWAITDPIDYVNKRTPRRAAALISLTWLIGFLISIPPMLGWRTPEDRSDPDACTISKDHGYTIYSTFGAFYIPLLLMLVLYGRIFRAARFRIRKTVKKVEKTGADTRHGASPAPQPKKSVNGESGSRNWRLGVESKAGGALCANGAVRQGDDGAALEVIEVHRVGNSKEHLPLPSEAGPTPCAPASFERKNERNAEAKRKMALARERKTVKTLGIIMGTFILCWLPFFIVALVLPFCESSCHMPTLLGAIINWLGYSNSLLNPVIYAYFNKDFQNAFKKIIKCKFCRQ

Rattus norvegicus [6] = species on record: Rattus norvegicus; assay: Displacement of [3H]CGP-12177 from beta1-adrenergic receptor in rat cerebral cortex at 50 uM after 60 mins by scintillation counting; format: tissue-based
Mus musculus [7] = assay: Neurotoxicity in CF1 mouse assessed as minimal motor impairment at 30 mg/kg, ip after 4 hrs by rotorod test; format: toxicity, organism-based; set-up: dose 30 mg/kg, route intraperitoneal; details: in vivo
In short: (§1)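 Rotarod neurotoxicity screen in mice dosed i.p. at 30, 100 or 300 mg/kg, read 0.5 or 4 h after dosing. The animal must stay on a rod rotating at 6 rpm without falling, measured 3 times within 1 min. A fall counts as minimal motor impairment. Result is recorded as impaired animals over animals used.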

Mus musculus [8] = assay: Neurotoxicity in CF1 mouse assessed as minimal motor impairment at 100 mg/kg, ip after 4 hrs by rotorod test; format: toxicity, organism-based; set-up: dose 100 mg/kg, route intraperitoneal; details: in vivo; in short: as §1
Mus musculus [9] = assay: Neurotoxicity in CF1 mouse assessed as minimal motor impairment at 300 mg/kg, ip after 0.5 hrs by rotorod test; format: toxicity, organism-based; set-up: dose 300 mg/kg, route intraperitoneal; details: in vivo; in short: as §1
Mus musculus [10] = assay: Neurotoxicity in CF1 mouse assessed as minimal motor impairment at 30 mg/kg, ip after 0.5 hrs by rotorod test; format: toxicity, organism-based; set-up: dose 30 mg/kg, route intraperitoneal; details: in vivo; in short: as §1
Rattus norvegicus [11] = assay: Neurotoxicity in Sprague-Dawley rat assessed as minimal motor impairment at 30 mg/kg, po after 1 hr by rotorod test; details: in vivo
Rattus norvegicus [12] = assay: Neurotoxicity in Sprague-Dawley rat assessed as minimal motor impairment at 30 mg/kg, po after 4 hrs by rotorod test; details: in vivo
Rattus norvegicus [13] = assay: Neurotoxicity in Sprague-Dawley rat assessed as minimal motor impairment at 30 mg/kg, po after 2 hrs by rotorod test; details: in vivo
Rattus norvegicus [14] = assay: Neurotoxicity in Sprague-Dawley rat assessed as minimal motor impairment at 30 mg/kg, po after 0.5 hrs by rotorod test; details: in vivo
Rattus norvegicus [15] = assay: Neurotoxicity in Sprague-Dawley rat assessed as minimal motor impairment at 30 mg/kg, po after 0.25 hrs by rotorod test; details: in vivo
Mus musculus [16] = assay: Anticonvulsant activity in CF1 mouse assessed as protection against maximal electroshock-induced seizures at 300 mg/kg, ip after 0.5 hrs; format: functional, organism-based; set-up: dose 300 mg/kg
In short: (§2)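 Mice given compound i.p. at 30, 100 or 300 mg/kg and tested 0.5 or 4 h after dosing. Seizures were induced by maximal electroshock (MES) or subcutaneous metrazole (ScMet). Prevention of seizures counts as protection. Result is recorded as number of animals protected over number tested.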

Mus musculus [17] = assay: Anticonvulsant activity in CF1 mouse assessed as protection against maximal electroshock-induced seizures at 100 mg/kg, ip after 0.5 hrs; format: functional, organism-based; set-up: dose 100 mg/kg; in short: as §2
Mus musculus [18] = assay: Anticonvulsant activity in CF1 mouse assessed as protection against maximal electroshock-induced seizures at 30 mg/kg, ip after 0.5 hrs; format: functional, organism-based; set-up: dose 30 mg/kg; in short: as §2
Mus musculus [19] = assay: Neurotoxicity in CF1 mouse assessed as minimal motor impairment at 300 mg/kg, ip after 4 hrs by rotorod test; format: toxicity, organism-based; set-up: dose 300 mg/kg, route intraperitoneal; details: in vivo; in short: as §1
Mus musculus [20] = assay: Neurotoxicity in CF1 mouse assessed as minimal motor impairment at 100 mg/kg, ip after 0.5 hrs by rotorod test; format: toxicity, organism-based; set-up: dose 100 mg/kg, route intraperitoneal; details: in vivo; in short: as §1
Mus musculus [21] = assay: Anticonvulsant activity in CF1 mouse assessed as protection against subcutaneous metrazole-induced seizures at 300 mg/kg, ip after 4 hrs; format: functional, organism-based; set-up: dose 300 mg/kg; in short: as §2
Mus musculus [22] = assay: Anticonvulsant activity in CF1 mouse assessed as protection against subcutaneous metrazole-induced seizures at 100 mg/kg, ip after 4 hrs; format: functional, organism-based; set-up: dose 100 mg/kg; in short: as §2
Mus musculus [23] = assay: Anticonvulsant activity in CF1 mouse assessed as protection against subcutaneous metrazole-induced seizures at 30 mg/kg, ip after 4 hrs; format: functional, organism-based; set-up: dose 30 mg/kg; in short: as §2
Mus musculus [24] = assay: Anticonvulsant activity in CF1 mouse assessed as protection against subcutaneous metrazole-induced seizures at 300 mg/kg, ip after 0.5 hrs; format: functional, organism-based; set-up: dose 300 mg/kg; in short: as §2
Mus musculus [25] = assay: Anticonvulsant activity in CF1 mouse assessed as protection against subcutaneous metrazole-induced seizures at 100 mg/kg, ip after 0.5 hrs; format: functional, organism-based; set-up: dose 100 mg/kg; in short: as §2
Mus musculus [26] = assay: Anticonvulsant activity in CF1 mouse assessed as protection against subcutaneous metrazole-induced seizures at 30 mg/kg, ip after 0.5 hrs; format: functional, organism-based; set-up: dose 30 mg/kg; in short: as §2
Mus musculus [27] = assay: Anticonvulsant activity in CF1 mouse assessed as protection against maximal electroshock-induced seizures at 300 mg/kg, ip after 4 hrs; format: functional, organism-based; set-up: dose 300 mg/kg; in short: as §2
Mus musculus [28] = assay: Anticonvulsant activity in CF1 mouse assessed as protection against maximal electroshock-induced seizures at 100 mg/kg, ip after 4 hrs; format: functional, organism-based; set-up: dose 100 mg/kg; in short: as §2
Mus musculus [29] = assay: Anticonvulsant activity in CF1 mouse assessed as protection against maximal electroshock-induced seizures at 30 mg/kg, ip after 4 hrs; format: functional, organism-based; set-up: dose 30 mg/kg; in short: as §2

Structure (SMILES)	Ki [2]	Ki [3]	Ki [4]	Ki [5]	inhibition (Rattus norvegicus [6])	Activity (Mus musculus [7])	Activity (Mus musculus [8])	Activity (Mus musculus [10])	also measured
COc1ccc2c(=O)c3cc(CN4CCN(c5ccccc5OC)CC4)ccc3oc2c1.Cl	0.38 µM	1.14 µM	13.6 µM	0.429 µM					Ki [1]: > 30 µM
CN1CCN(Cc2cccc3c(=O)c4ccc(Cl)cc4oc23)CC1.Cl.Cl.Cl	0.65 µM	10.5 µM	19.5 µM	13.3 µM	inactive				
COc1ccc2c(=O)c3cc(CN4CCN(Cc5ccccc5)CC4)ccc3oc2c1.Cl.Cl	0.31 µM	13.5 µM	8.84 µM	1.67 µM					
COc1ccc2c(=O)c3cc(CN4CCN(C)CC4)ccc3oc2c1						Non-toxic	Non-toxic	Non-toxic	Activity (Mus musculus [9]): Toxic; Activity (Rattus norvegicus [11]): Non-toxic; Activity (Rattus norvegicus [12]): Non-toxic; Activity (Rattus norvegicus [13]): Non-toxic; Activity (Rattus norvegicus [14]): Non-toxic; Activity (Rattus norvegicus [15]): Non-toxic
COc1ccc2c(=O)c3cccc(CN4CCN(c5ccccc5OC)CC4)c3oc2c1.Cl	0.17 µM	0.195 µM	9.36 µM	0.024 µM	inactive	Non-toxic	Non-toxic	Non-toxic	Activity (Mus musculus [16]): inactive; Activity (Mus musculus [17]): inactive; Activity (Mus musculus [18]): inactive; Activity (Mus musculus [19]): Non-toxic; Activity (Mus musculus [20]): Non-toxic; Activity (Mus musculus [21]): inactive; Activity (Mus musculus [22]): inactive; Activity (Mus musculus [23]): inactive; Activity (Mus musculus [24]): inactive; Activity (Mus musculus [25]): inactive; Activity (Mus musculus [26]): inactive; Activity (Mus musculus [27]): inactive; Activity (Mus musculus [28]): inactive; Activity (Mus musculus [29]): inactive
